This series is described as follows: Toxicity liver stage against HepG2, at 10uM. Type of series: cell-based. On the set-up: test concentration 10 uM, cell line HepG2-A16-CD81EGFP. The note with it: human, HepG2-A16-CD81EGFP cells; read-out: INHIBITION
Summed up: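 Uninfected HepG2-A16-CD81EGFP cells, 3 × 10^3 per well, 1536-well, plated on prespotted compound at 10 μM final, parasite-free screening media added to match infected plates; puromycin 10 μM positive, DMSO 0.5% negative; run in parallel with 48 h PbLuc assay at 37 °C, 5% CO2; viability by CellTiter-Glo luminescence, normalized to controls.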

On to `CCn1c(C)cc(C(=O)N2CCCC(n3ccnc3C)C2)c1C` (stereo unspecified), for which the cytotoxicity at 10 µM is -1.51%. Then `O=C(CC1CCc2ccccc21)NCCSc1cnn[nH]1` (stereo unspecified), with 0.878%. For `CCCS(=O)(=O)N1CCC2(CCCN(Cc3cccc(F)c3F)C2=O)C1` (stereo unspecified) the value was 10.3%; for `COCC(=O)NCC1CCC(c2nnc(-c3ccncc3)o2)CC1` (stereo unspecified), -3.49%.

For the molecule `CN1C(=O)C2(CC(=O)Nc3[nH]ncc32)c2cc(Cl)ccc21` (stereo unspecified), the cytotoxicity at 10 µM is -1.89%. For the molecule `Nc1cc(-c2cncnc2C2CCN(C(=O)c3ccccc3)C2)ccn1` (stereo unspecified), the cytotoxicity at 10 µM came out at 1.32%.

For `NC(=O)N1CCC2(CC1)CC(=O)N(CC1CCCO1)c1ccccc12` (stereo unspecified), the cytotoxicity at 10 µM was determined as 5.56%.

Turning to `Cc1c(C(C)NC(=O)Nc2ccccc2F)cnn1C` (stereo unspecified), the cytotoxicity at 10 µM was -45.2%.

`c1cnnc(N[C@@H]2CC[C@@H]3CN(Cc4ccc5cc[nH]c5c4)C[C@@H]32)c1`: the cytotoxicity at 10 µM was -0.423%. Take `Cc1c(CN2CC[C@@H](N3CCC(O)CC3)[C@H](O)C2)[nH]c2ccc(F)cc12`: the cytotoxicity at 10 µM turned out to be 4.07%. Then `O=C(CN1C(=O)c2ccccc2CS1(=O)=O)c1ccccc1`, with 15.3%; and `Cc1nn(C)c(C)c1CN(C)C1CCN(c2ncnc3[nH]cnc23)CC1`, with -76.7%. In the case of `COc1ccc(OCCN2CCC(N3CCNC3=O)CC2)cc1`, the cytotoxicity at 10 µM was 29.5%. For the molecule `Cc1ccc(CN2CC[C@]3(C[C@H](OCc4ccccn4)CO3)C2)o1`, the cytotoxicity at 10 µM is -0.617%.

Consider `CN(Cc1ccncc1)C1COC2(CCN(Cc3nccn3C)CC2)C1` (stereo unspecified), for which the cytotoxicity at 10 µM is -98.7%. For `CN1CCC(N(C)C(=O)c2cnn(-c3ccccc3Br)c2N)CC1` the value was -5.63%. Then `CC(C)c1nc2cc(NC(=O)Cn3ccccc3=O)ccc2o1`, with -17.8%; and `CCC(NC(=O)NCc1cccc(N(C)C)n1)c1ccccc1OC` (stereo unspecified), with 29.1%. `COCCN1Cc2ccccc2C2(CCN(C(=O)c3ccco3)CC2)C1`: the cytotoxicity at 10 µM came to 5.85%. Take `CC(NC(=O)NCC1(c2ccc(F)cc2)CC1)c1nncn1C` (stereo unspecified): the cytotoxicity at 10 µM is -4.75%. In the case of `Cc1cc(CN(CC(N)=O)CC(C)C)no1`, the cytotoxicity at 10 µM was 3.72%. On to `CCc1nnsc1C(=O)NC(CC(C)C)C(=O)OC` (stereo unspecified), for which the cytotoxicity at 10 µM stood at 11.4%. In the case of `CN(C(=O)Cc1ccc(NC(=O)NC2CC2)cc1)c1ccccc1`, the cytotoxicity at 10 µM came to 6.35%. Take `CN(C)Cc1cnc(C2CCN(C(=O)c3cccc(F)c3)C2)[nH]1` (stereo unspecified): the cytotoxicity at 10 µM is 2.54%. On to `Cc1cnn(C2CCCN(C(=O)c3cc(Cl)c4c(c3)OCO4)C2)c1` (stereo unspecified), for which the cytotoxicity at 10 µM was -5.25%. For `COCc1cc(N(C)Cc2c(C)nn(C)c2C)n2nccc2n1` the value was 2.45%; for `Cc1noc(C(C)C)c1C(=O)NCC(c1cccs1)N(C)C` (stereo unspecified), -14.5%; for `CCNC(=O)c1ccoc1CN1c2ccccc2CC1C` (stereo unspecified), -10.2%. For `Cc1nn(C)cc1CN1CCC(c2ncc(Cl)cc2S(C)(=O)=O)CC1`, the cytotoxicity at 10 µM was -0.1%. For `CN(CCCc1nccn1C)C(=O)C1CCN(C(=O)C2CCCC2)CC1` the value was -15.3%; for `Cc1cc(C(=O)N2CCCC2c2nnc3n2CCCCC3)on1` (stereo unspecified), 1.68%. For `N#Cc1cccc(CN2CCn3cc(CNC(=O)C4CCC4)nc3C2)c1` the value was 14%; for `CCOC(=O)NC(CNC(=O)c1cccnc1SC)CC(C)C` (stereo unspecified), 6.68%; for `CN(C)C(=O)C1OC2(CCN(C(=O)c3ccco3)CC2)c2ccccc21` (stereo unspecified), 4.93%. In the case of `O=C(Nc1ccccc1)C1CN(Cc2cccs2)CC12CCOCC2` (stereo unspecified), the cytotoxicity at 10 µM was 3.09%. Turning to `CC(=O)Nc1ccc(CN2CCCC(c3cc4ncccc4[nH]3)C2)cc1` (stereo unspecified), the cytotoxicity at 10 µM came to 0.99%.

Consider `CCc1nsc(N2CCCN(C(=O)c3ccc(CC)o3)CC2)n1`, for which the cytotoxicity at 10 µM is 7.76%. In the case of `COc1ccc(CN2CC(O)CN(C(=O)OCC(C)(C)C)CC2=O)cc1` (stereo unspecified), the cytotoxicity at 10 µM amounted to 2.55%.

In the case of `CSc1ncccc1C(=O)N1C[C@@H]2CC[C@H]1CN(C(C)=O)C2`, the cytotoxicity at 10 µM turned out to be 4.99%.

For `COc1ccccc1N1CCN(C(=O)NC(C)c2nncn2C)CC1` (stereo unspecified), the cytotoxicity at 10 µM was -4.23%.

`CCc1ncc(C(=O)c2ccc(OC)cc2)n1C`: the cytotoxicity at 10 µM was found to be 14.5%.

For `O=C(CC1CCN(c2cccnn2)CC1)NC1CCOCC1`, the cytotoxicity at 10 µM is 0.671%. For the molecule `COc1ccccc1CCNC(=O)CN1CCCC1c1noc(C)n1` (stereo unspecified), the cytotoxicity at 10 µM was -3.81%. Consider `Cc1nc(-c2ccncc2)nc(N(C)CCc2ccncc2)c1C`, for which the cytotoxicity at 10 µM stood at 11.6%. Then `CN(C)CCCN1CC2(CCN(C(=O)C3(C)CCCCO3)CC2)OC1=O` (stereo unspecified), with -8.76%; and `O=C(c1ccc[nH]1)N1CC2(CCN(c3nccs3)C2)C1`, with 5.68%. For the molecule `Cc1c(C)n(Cc2ccccn2)c2nc3c(c(N)c12)CCCC3`, the cytotoxicity at 10 µM worked out at 8.37%. With `CCNS(=O)(=O)c1ccc2c(c1)c(=O)n(CC)c(=O)n2CC`, the cytotoxicity at 10 µM amounted to 10.4%.

As to `O=C(NCC(=O)N1CCCC1)c1nc(Cc2c(Cl)cccc2Cl)no1`, the cytotoxicity at 10 µM was 2.63%. Regarding `COCC(=O)N1CCCC2(CCN(Cc3cccc(C)n3)C2=O)C1` (stereo unspecified), the cytotoxicity at 10 µM is -0.559%. As for `O=C(CN1CCCS(=O)(=O)CC1)NCc1ccccc1F`, the cytotoxicity at 10 µM turned out to be 3.76%. For `Cc1cnc2n1CCN(C)C21CCN(CC2CC2)CC1` the value was 7.34%; for `CN(C)C(=O)CN1CCC2(CCN(C(=O)N3CCCC3)CC2)C1=O`, 2.7%. Turning to `CCn1ccnc1CN1C[C@@H](CN2CCCC2)[C@@H](CO)C1`, the cytotoxicity at 10 µM is -9.96%. As for `c1ccc(CCN2CCN(C3CCOC4(CCOCC4)C3)CC2)nc1` (stereo unspecified), the cytotoxicity at 10 µM came out at 2.1%. Then `O=C1CN(C(=O)c2cc3c(F)cc(Br)cc3[nH]2)CCN1`, with 0.0723%; and `CN(C)C(CNC(=O)c1[nH]nc(C2CC2)c1Br)C1CC1` (stereo unspecified), with -4.14%. For `COCC(=O)NC[C@]1(O)CN(Cc2ccc3c(c2)OCCO3)C[C@H]1O` the value was 1.88%.

On to `CCOC1CCN(CC(=O)Nc2oc(C)c3c(C)n[nH]c(=O)c23)CC1`, for which the cytotoxicity at 10 µM is -14.4%. For `O=C(Cn1ncc2c(c1=O)CCCC2)Nc1cccc2[nH]ccc12`, the cytotoxicity at 10 µM is 3.16%. For `O=C(NCCOC1CCCCC1)c1ccc(-c2ccco2)[nH]c1=O` the value was -8.08%; for `COc1nc2ccn(CCc3cnccn3)c(=O)c2cc1C#N`, 54.1%; for `COc1ccc(C2=CN=C(C(F)(F)F)CC2N)cc1` (stereo unspecified), 16.6%. In the case of `CCc1nc2n(n1)CC(NCC1=Cc3ccc(OC)cc3OC1)CC2` (stereo unspecified), the cytotoxicity at 10 µM was 4.02%. On to `CCCC(C(=O)NC1CCN(S(C)(=O)=O)CC1)c1ccccc1` (stereo unspecified), for which the cytotoxicity at 10 µM was -1.38%. Consider `CS(=O)(=O)c1ccccc1NCc1ccc(Cn2ccnc2)cc1`, for which the cytotoxicity at 10 µM is 1.67%. For `COc1ccc2[nH]c3c(N(C)CC4OCCO4)ncnc3c2c1`, the cytotoxicity at 10 µM is 36%. As for `COc1ccc(Br)cc1CN(C)C(C)c1nc(C(C)C)no1` (stereo unspecified), the cytotoxicity at 10 µM was 4.43%. `CC(Cn1cccn1)NC(=O)Nc1ccc(N2CCCCC2)nc1` (stereo unspecified): the cytotoxicity at 10 µM is -4.39%. For `CCC1(c2ccc(NS(=O)(=O)N(C)C)cc2)CCC(=O)NC1=O` (stereo unspecified), the cytotoxicity at 10 µM is -7.19%. Consider `Cc1nccc(C(=O)N2CCCN(Cc3cnn(C(C)C)c3)CC2)n1`, for which the cytotoxicity at 10 µM is -0.239%. With `CCn1nc(C)c2c1cnn2CCNS(=O)(=O)CC`, the cytotoxicity at 10 µM came out at 2.63%.

Regarding `Cn1ncc2c(N[C@@H]3CS(=O)(=O)C[C@H]3O)nc(C(C)(C)C)nc21`, the cytotoxicity at 10 µM is -1.32%. Consider `Cn1ccnc1C1(O)CCN(C(=O)Cc2ccccc2)CC1`, for which the cytotoxicity at 10 µM stood at 5.09%. Consider `COc1ccc2c(c1)[C@@H](CCNC(C)=O)CC(C)(C)O2`, for which the cytotoxicity at 10 µM was -6.33%. On to `COc1cccc(F)c1C(C)NC(=O)NCCc1ccc(C)nc1` (stereo unspecified), for which the cytotoxicity at 10 µM is -2.13%.

On to `CC(C)c1nc(CN(C)C(=O)CNC(N)=O)cs1`, for which the cytotoxicity at 10 µM is 17.4%. As for `Cc1ccc(N2CCC(NC(C)c3ccc(C)o3)CC2)nc1` (stereo unspecified), the cytotoxicity at 10 µM was -6.59%. With `Cc1ncsc1C(=O)NC1CCN(CCC(=O)Nc2ccccc2)CC1`, the cytotoxicity at 10 µM was -1.39%.

Take `CNC(=O)CCc1cc(C)nc(C2CCCN2)c1` (stereo unspecified): the cytotoxicity at 10 µM was -8.49%. Then `CC(C)c1nnc(CN(C)Cc2ccccc2-c2ccccc2)o1`, with 5.98%. Turning to `COc1cc(CNC(C)Cn2cccn2)cc(Cl)c1OC` (stereo unspecified), the cytotoxicity at 10 µM is -1.14%. As for `CSCC1CCCN1CCc1ccncc1` (stereo unspecified), the cytotoxicity at 10 µM stood at 0.684%. `COc1cc(C(=O)N(Cc2cnn(C)c2)C(C)C)ccc1OC(C)C`: the cytotoxicity at 10 µM was -6.02%. Turning to `COc1cccc(-c2n[nH]c3c2CN(C(=O)C2=C(C)OCCO2)CC3)c1`, the cytotoxicity at 10 µM is 3.28%. Regarding `Cc1ccccc1C(CC(=O)NCC(N)=O)c1ccccc1` (stereo unspecified), the cytotoxicity at 10 µM turned out to be 5.17%. Consider `CN(CC1CCOC1)S(=O)(=O)c1cccc(C(=O)N2CCOCC2)c1` (stereo unspecified), for which the cytotoxicity at 10 µM is -13.3%. As for `O=C(Nc1ncn(CC(=O)N2CCCCCC2)n1)C1CCCO1` (stereo unspecified), the cytotoxicity at 10 µM was -4.56%.

Turning to `Cc1ccc(-c2nc(C3CCN(C(=O)c4ccnn4C)CC3)no2)cn1`, the cytotoxicity at 10 µM is -5.17%.

With `O=C(c1cccnc1)N1C[C@H]2CN(Cc3cccc(F)c3)C(=O)[C@H]2C1`, the cytotoxicity at 10 µM is -78.9%.

As for `CCC(C(=O)NCC1=CCCN(C)C1)c1ccccc1` (stereo unspecified), the cytotoxicity at 10 µM is -2.65%. Then `O=C(CN1CCNC1=O)NCc1ccc2sccc2c1`, with 5.05%. For `Oc1nc(C2CC2)nc2c1nnn2C1CCN(Cc2ccoc2)CC1`, the cytotoxicity at 10 µM was 6.01%. Consider `CC(C)(C)c1nnnn1CC(=O)N(CCC#N)c1ccccc1`, for which the cytotoxicity at 10 µM is -14.2%. In the case of `CCOc1ncccc1C(=O)NCCN(CC)C1CC1`, the cytotoxicity at 10 µM is 4.4%. With `COCCN1CCC(CN(CC2CCCO2)C(=O)CCNC(C)=O)CC1` (stereo unspecified), the cytotoxicity at 10 µM was -5.99%.

Values taken from ChEMBL document CHEMBL4513216, “Probing the Open Global Health Chemical Diversity Library for Multistage-Active Starting Points for Next-Generation Antimalarials” (ACS Infect Dis, 2020).
